# Results from PMC5855380 (Pharmacognosy Research, 2018).
# Test system: HDFn cells
# Assay: PrestoBlue cell viability assay, HDFn
# Format: cell-based
# Details: Homo sapiens, 96 h, read-out: IC50 (half maximal inhibitory concentration), HDFn
# Procedure, shortened: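 HDFn cells grown in DMEM with 10% FBS and 1X antibiotic-antimycotic (37°C, 5% CO2); seeded at 1×10^4 viable cells/well and attached overnight. Test compound (DMSO stock, 0.1% final DMSO) added in two-fold dilutions, 50–0.39 µg/mL final, for 4 days. PrestoBlue 2 h; absorbance 570 nm normalized to 600 nm. Untreated, Zeocin and media-only background wells. Triplicates; IC50 from dose-response curves.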
row,Structure (SMILES),IC50 [µg/mL]
1,"CC(C)=CCC/C(C)=C/CC/C(C)=C/CC/C=C(\C)CC/C=C(\C)CCC=C(C)C [Compound 3, squalene]",0.1
2,"CC1(C)CC[C@]2(C(=O)O)CC[C@]3(C)C(=CC[C@@H]4[C@@]5(C)CC[C@H](O)C(C)(C)[C@@H]5CC[C@]43C)[C@@H]2C1 [Compound 2, oleanolic acid]",29.5
